Results reported in the EternaBench riboswitch data.

Test system: MS2 coat protein
Assay: apparent Kd, MS2 coat protein; higher = weaker binding; RNA-MaP array; FMN 200 µM where present
Procedure, shortened: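 The apparent Kd comes from binding curves fitted cluster by cluster, filtered, and summarised as a median. Those curves followed SNAP-549-labelled MS2 coat protein from 0.7 or 1.5 nM, doubling to 3 µM, on Illumina sequencing-chip clusters where stalled E. coli RNA polymerase had transcribed the designs, without and then with constant ligand. The buffer was 100 mM Tris-HCl pH 7.5, 80 mM KCl, 4 mM MgCl2, BSA, DTT, yeast tRNA and Tween-20, and green signal was normalised to red-channel RNA signal and control-cluster median Fmax.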

[1] = designed as: OFF switch for flavin mononucleotide, no ligand
[2] = ligand present: flavin mononucleotide, designed as: OFF switch for flavin mononucleotide
[3] = designed as: ON switch for flavin mononucleotide, no ligand
[4] = ligand present: flavin mononucleotide, designed as: ON switch for flavin mononucleotide

Sequence	apparent Kd [1] [nM]	apparent Kd [2] [nM]	apparent Kd [3] [nM]	apparent Kd [4] [nM]
CUGGUUGUCGAGGAUAUGCACCAGCUCGCUGACGCAGAAGGCGACACAUGAGGAUCACCCAUGUCGGUUCGCGU	21.9	32.9		
CCGGAAACGGGUAGCUGUACAUGAGGAUCACCCAUGUGAUCAGAGGAUAUGGAUCCUAAUUGGAUCCAGAAGGCUGUCAGCUAC			119	29.1
CGUCUGGAUCAAGGAUAUGUCAAGACGCUCCGCGUACACAUGAGGAUCACCCAUGUCAACAAAUGACAGAAGGUGAUAAUGGCC			80.3	444
AAUGAGACCGCAGGAUAUCCACAUGAGGAUCACCCAUGUUCUCAGGUCGUAAGCACGACCUGCGAGGAGAAGGGCGACCUCAUA			395	33.8
UGUUUUUUGGGAGGAUAUGUAAAUUUAAACAUGAGGAUCACCCAUGUGGAUCACCCAUGUAGAUAAUAGAAGGCCCUUUUUUUU	55.3	36.5		
UACAUCAAUGAAGGAUAUCUAUAUCCAACAUGAGGAUCACCCAUGUUGAGGAUCACCCAUGUAAAGGAGAAGGUUAACAUAACU			39.4	34
UCGCCAGGUACAGGAUAUGUGGAUCGGUCAAGUAACUCGCCGAACAUGAGGAUCACCCAUGUAUCACAGAAGGGUGCCUCAAAG			223	10.8
AACAGUACAGGAUAUACAUGAGGAUCACCCAUGUGAGAAUUAAGUGGCGAACCACAAAGUAGAAGGGUACUGGA	59.6	197		
UGUUGUAUUACAGGAUAUCUAUUAUUUUUAAUUAGAGAAGGGUAUUCACAUGAGGAUCACCCAUGUAUAUACGAGGAAGUUGUG			35.2	35.8
UUUCUCGUUGUGAGGAUAUCGUUUUUGUCUCGGAUCGAGAAGGCACAUGAGGAUCACCCAUGUUUGUUGUGGUU	85.1	103		
AACGGUGGGUAGGAUAUCCGGUUCUAGUUGCCAGGAGAAGGGCCCACAUGAGGAUCACCCAUGUGGGUGGGCUC	47.7	26.1		
UGUUGUAUUACAGGAUAUCUAUUAUUAUUAUUUAGAGAAGGGUAUUCACAUGAGGAUCACCCAUGUAUAUACGAGGAAGUUGUG			43.7	45.5
UCCACUGCUGAGAAGGGAUACGUGUGGUUCGAAUCAGGAUAUCGAUACAGUGCAGCAUGAGGACAUGAGGAUCACCCAUGUAUU			19.1	14.2
UUUACUUACGAAGGAUAUGGAUACAUGAGGAUCACCCAUGUAUGUAUGAUGAUCUAGUAGUUGGGCCAGAAGGUCGUGAUUAUU	16.9	21.8		
GAAGCACGCAUUAACAUGAGGAUCACCCAUGUGAAAACACGUGAGGAUAUCGAUCUGAAGAAGAUCGAGAAGGCACCGUGCUAA			5.53	5.11
AAUUUACAGCGAGGAUAUACAUGAGGAUCACCCAUGUAAUCAUAUGAUAUUUUUUUUGUAUGAGUGUAGAAGGCGCAAAUAAAA	10.2	9.61		
CGAAACUACGAGAAGGACAUGUGGUCCUUCAGUUACAUGAGGAUCACCCAUGUAGGAUAUCGUAGUUUCAGGAUCGUGAGAUCC	58.6	16.6		
UUGGACGUCGUAGGUUAUGUAGGAUAUUCCUACAUGAGGAUCACCCAUGUUGACAUGGAAGAAGGACAGAAGGACGAUGUCCAU			205	3.92
UGUCGGAGCAGAGGAUAUUACAUGAGGAUCACCCAUGUAUGAACCAAUAGCUGGAAACAGCAAUGUAAGAAGGCUGCUCCGACG	12.9	157		
GUGUACGGAGGAUAUAUAUGGGCAGCAUACGCUGCAGCUUCACAUGAGGAUCACCCAUGUAGAAGGCUGUGCAC	22.4	129		
UGUGCGUAUGUGAGGAUAUGCUGGUCCUUGGCUCGGCAGAAGGCACAUGAGGAUCACCCAUGUGGUGUCGUACC	38.6	189		

Sequence	apparent Kd [1] [nM]	apparent Kd [2] [nM]	apparent Kd [3] [nM]	apparent Kd [4] [nM]
GUAGCAUACCGAGGAUAUUCUGGGCUUAAAUAAACAUGAGGAUCACCCAUGUGGCGAAAGCCUAGGGAGAAGGCGGAAUGCUAC			13.7	13
CUUUUGUGAGGAUAUUCGUAGUAGGGUCAUGGCACUAUUAUGGAGAAGGCACAUGAGGAUCACCCAUGUACCUU	16.6	29.3		
AUGGAUAUCACAGGAUAUGCUAUGGAUACCAUAGCAGAAGGGUGAUCCAUCCUAUGUGAACACAUGAGGAUCACCCAUGUGUCC			98.4	17.9
ACCAUUUACUAAUUAUCUAUACAUGAGGAUCACCCAUGUUAAGAGGAUAUCAUCGUUCGCCGCGUUGAGAAGGCUUAGCAUUCG	26.4	101		
UUUUAGGCAGGAUAUACAUGAGGAUCACCCAUGUAAAUUUUUCGUUUAACUUGAAUGUGUAGAAGGGCCAUAUU	20.5	21.4		
GGUGCGUUUGUGAGGAUAUGCUGGUCCUUGGAUCAGCAGAAGGCACAUGAGGAUCACCCAUGUGGUGUCCCUCC	168	291		
UUUAAGGAAGGAUAUACAAUAUAAAUAAUAUCCUCAUUAUUACAUGAGGAUCACCCAUGUAGAAGGUCCAAUUU	118	368		
CCAGGCUGUGUGAGGAUAUGCUGGUCCUUGGAUCAGCAGAAGGCACAUGAGGAUCACCCAUGUGAAGAGCUUGG	16.4	65		
AUAUUAUUGAUCCAUUUUUUCAACAUGAGGAUCACCCAUGUGCAGGAUAUCGUGUGUUUUAUAAACGAGAAGGGCAAAUUCAUU	82.6	218		
AAUUAAUUAAUACAUGAGGAUCACCCAUGUAAUUAUUAGAUCAAGGAUAUCAGCUCGAUUAGAGCUGAGAAGGUGAUCACAUGU			412	102
AAUGGCGUGAUAAUGCUAAUUAAAACAUGAGGAUCACCCAUGUAGGAUAUCCUACCGAAAUGGUAGGAGAAGGACAAGCAAUGA	44.1	46.6		
UUUUUAUUUGUAGGAUAUGGAGACAUGAGGAUCACCCAUGUAUGAUAAGCUAAAUUAUGCUGUGGCCAGAAGGAUAUUAUUUUU			43.9	49.7
ACAUGAGGAUCACCCAUGUAUUACAUGGUUAUGUUUAUUAACAGAAGGCGAAAUUACCACUGUUUCGAGGAUAUGUAUUCUAUA	65.5	63		
GUUUUGAUAGGAUAUACAUGAGGAUCACCCAUGUCCCACCCGUUACCUAUGACCAUAUGUAGAAGGAUCGUUUG	98.1	83.9		
CGCAAGUAUACAUGAGGAUCACCCAUGUCAGAAAGGGUAAUCAGAAGGUACUAUUAGAGAUAGAGUAAGGAUAUGAAAUUUGCG			718	138
GGAUGUCAAAGACAUCCUAAACGAACAUGAGGAUCACCCAUGUAGGAUAUGCUACUCAAAGAGUAGCAGAAGGACAUGUGCCUU	35	238		
AAGAAGUGAGGAUAUACGCGAACAAAAAAAAAAAAGAAAGCGUAGAAGGCACAUGAGGAUCACCCAUGUCCAAA	27.2	36.3		
CGCAUCUCUACAAUUCCUUCACAUGAGGAUCACCCAUGUAGGGAGGAUAUGCAAGCUUAUUGGCGGCAGAAGGCCCUGCAAUGG	142	127		
GUAGCUACAUGAGGAUCACCCAUGUAGGAUAUCGCUAUUGUAAUCAUGUUACAUGAUUACAAUAGCGAGAAGGACGUGAGCUAC	8.39	8.7		
ACGUUUUAUGCAGGAUAUUGACAUAUAUUUAAACAAGAAGGGCAUUACAUGAGGAUCACCCAUGUUAUAAUGGUAUUUAAGUUC	14.7	15.6		
CGGGCUGCCAGAGGAUAAUGGACAUGAGGAUCACCCAUGUGUCAGGAUAUGGGUUUCACAUGGACUCAGAAGGGACCAGCCCGA			82.5	22.4
